Source: PubChem
Compounds with a hit are over-represented: about 0.94% of the library has one in this group of screens.
aDG glyco up = activators of alpha-DG glycosylation, primary screen, uHTS, Pro5-aDG cells, AlphaScreen; alpha-DG glycosylation AlphaScreen (IIH6); 0% Pro5, 100% B10-LARGE cell signal; hit rate 0.22% among 360,000; activation, % at 10 µM;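 active = activation of at least 8% versus controls, or a plate z-score of at least 8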;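 also: Pro5 are CHO cells carrying HIG-tagged alpha-DG that lacks glycosylation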
PKA-R1A act = activators of PKA-R1A holoenzyme, primary screen, biochemical, fluorescence polarization, Cy5-IP20, bovine R1A, mouse PKAc | hit rate 0.083% among 340,000 | activation, % at 11.4 µM | PKA-R1A dissociation; scaled: DMSO 0%, 113 µM cGMP 100% | cAMP-dependent protein kinase type I-alpha regulatory subunit (Bos taurus) + …;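 active = percent activation above the mean of all tested compounds plus 3 SD, cut at about 19% in these data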;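 also: higher means more PKAc released from R1A so a rise in polarization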
Fh CTSL1 inh = Fasciola hepatica cathepsin L1 inhibitors, primary screen, counter-screen for PFM18AAP inhibitor project, biochemical, QFRET, fluorogenic peptide substrate. inhibition, % at 5.96 µM. recombinant F. hepatica cathepsin L1, Z-Leu-Arg-MCA fluorescence. hit rate 0.49% among 300,000;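 active = inhibition above the mean of all tested compounds plus 3 SD, set per screening campaign, cut at about 17% in these data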;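 also: 0% = plate median of test compound wells and 100% = 1 µM Z-Phe-Ala-diazomethylketone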
PKA-R2B activ = activators of PKA-R2B holoenzyme, primary screen, biochemical, fluorescence polarization, Cy5-IP20, human | hit rate 0.079% among 340,000 | cAMP-dependent protein kinase catalytic subunit beta (Homo sapiens) + cAMP-dependent … | PKA-R2B holoenzyme dissociation; R2B truncated from residue 108, S112A mutant; 0% DMSO only, 100% 113 µM cGMP | activation, % at 11.4 µM | AID 504700, 2011;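 active = activation above a cutoff set at the mean over all compounds plus 3 SD, cut at about 18% in these data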;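 also: higher means more holoenzyme dissociation and a rise in polarization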
Target sequence (P31323 whole entry, looked up, other chains not shown, the tested form may be a part): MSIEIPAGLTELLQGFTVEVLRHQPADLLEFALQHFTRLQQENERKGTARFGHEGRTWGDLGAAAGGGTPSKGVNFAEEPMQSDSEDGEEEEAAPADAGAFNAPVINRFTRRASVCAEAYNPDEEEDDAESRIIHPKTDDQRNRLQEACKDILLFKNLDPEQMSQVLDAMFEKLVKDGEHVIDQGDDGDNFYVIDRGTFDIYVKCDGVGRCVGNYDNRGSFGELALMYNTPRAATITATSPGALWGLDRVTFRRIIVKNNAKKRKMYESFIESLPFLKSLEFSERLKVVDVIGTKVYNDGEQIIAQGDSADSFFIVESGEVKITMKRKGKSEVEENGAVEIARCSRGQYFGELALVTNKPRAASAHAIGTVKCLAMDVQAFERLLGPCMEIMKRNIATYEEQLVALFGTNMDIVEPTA
UCH37 DUB inh = inhibitors of human UCH37 deubiquitinase, primary screen, biochemical, Ub-AMC cleavage, fluorescence | Ubiquitin carboxyl-terminal hydrolase isozyme L5 (Homo sapiens), Q9Y5K5 | purified proteasome/UCH37 | inhibition, % (no concentration beside the values) | hit rate 0.33% among 330,000 | AID 588478, 2011;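 active = mean inhibition over replicate wells above about 20%, limit read from the data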;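 also: 0% = compound-free wells with enzyme and 100% = wells lacking proteasome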
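Material: Human UCH37 enzyme supplied as purified proteasome complex | Schedule: 30 min compound-proteasome preincubation then 25 min substrate reaction, room temperature | Detection: AMC fluorescence from Ub-AMC cleavage, excitation 355 nm, emission 460 nm | Benchmarks: Wells without proteasome as full block, compound-free enzyme plus substrate as uninhibited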
Active calls of the source: *; i = inactive; / = no result shown.

SMILES | aDG glyco up | PKA-R1A act | Fh CTSL1 inh | PKA-R2B activ | UCH37 DUB inh
CCOC(=O)NNc1ccc2nonc2c1[N+](=O)[O-] | / | / | 24* | / | /
CCOC(=O)/C(=C\C=C1/Sc2ccccc2N1CC)C(C)=O | 0 | -4 | 7 | -15 | 15
O=C(CCl)Nc1c2c(nn1-c1ccccc1)CSC2 | 1 | -1 | 80* | -3 | /
Cn1c(=O)[nH]c(=O)c2c1nc(N1CCCCCC1)n2Cc1cccc2ccccc12 | 0 | 6 | 2 | -2 | 32*
Cc1cc(C)n(CC(O)Cn2c(C)c(C)c3ccccc32)n1 (centres undefined) | 0 | -5 | 19* | -7 | 4
Cc1ccc(C=NN2C(=S)SC(C)(C)C2N(O)C(=O)Nc2ccc([N+](=O)[O-])cc2)cc1 (centres undefined) | / | / | / | / | 8
Cc1cccc(Nc2nnc(SCC(=O)Nc3cccnc3Cl)s2)c1 | 0 | -1 | 27* | 0 | 6
Cc1cc2nc(-c3cccc(NC(=O)c4ccc(Br)o4)c3C)oc2cc1C | 0 | 4 | 18* | -11 | 0
Cc1c(NC(=O)CSCc2ccc(Cl)cc2Cl)cccc1C(=O)O | 0 | 5 | 19* | -5 | 4
Cc1nc2c(-c3ccc(Cl)cc3)c(C)[nH]n2c(=O)c1Cc1ccccc1 | 12* | 1 | 3 | 6 | -9
Cc1cccc(COc2ccc(C=NNC(=O)c3nnn(-c4nonc4N)c3CN3CCCCC3)cc2)c1 | / | / | / | / | -2
CC1=CC(=O)C(C(C)C)=C/C1=N/OS(=O)(=O)c1ccccc1 | 0 | 4 | 17* | -18 | /
Cc1cccc(C(=O)OCC(=O)N2CCCCCC2)c1C | 0 | -12 | / | -8 | 2
NC(=NN=Cc1ccc(O)cc1)c1nonc1N | / | / | / | / | 10
CCCCc1cc(=O)oc2cc(OCC(=O)N3CCC(C(=O)O)(c4ccccc4)CC3)ccc12 | 0 | -10 | 20* | -4 | -41
S=C1Nc2ccccc2CS1 | 0 | 1 | / | -2 | /
CC(C(=O)N1CCN(Cc2ccc3c(c2)OCO3)CC1)c1ccc([N+](=O)[O-])cc1 (centres undefined) | 0 | 1 | 18* | -7 | 1
COc1ccc(C=NNC(=O)Cc2ccc(Cl)cc2)cc1OC | / | / | / | / | 35*
CC(/C=C/c1ccco1)=NNC(=O)C(O)c1ccccc1 (centres undefined) | / | / | / | / | 11
Cc1cccc(CS(=O)(=O)c2nnc([C@H](Cc3ccccc3)NC(=O)OC(C)(C)C)o2)c1 | 0 | -3 | 31* | -9 | 3
COc1ccccc1CNC(=O)CCS(=O)(=O)c1ccc2c(c1)CCN2C(C)=O | 5.3* | 2 | -1 | -6 | 1
CC(C)(C)NC(=O)CN(C(=O)C1(C)CC(=O)N=C2C=CC=CN21)C1CCCC1 (centres undefined) | 0 | 0 | -4 | 3 | -474
CCOC(=O)C1=C(c2ccccc2)NC(SCC(=O)Nc2ccc(C)cc2)=C(C#N)C1c1ccco1 (centres undefined) | 0 | -3 | -3 | 3 | -1
O=C(Nc1ccccc1NC(=O)c1csnn1)c1csnn1 | 0 | -5 | 28* | -6 | -1
CCOC(=O)c1c(C)[nH]c(N=Nc2cc(C(=O)O)cc(C(=O)O)c2)c1C | 0 | -11 | 9 | -16 | 24*
SMILES | aDG glyco up | PKA-R1A act | Fh CTSL1 inh | PKA-R2B activ | UCH37 DUB inh
Cc1ccc(-c2csc(NC(=O)c3ccc([N+](=O)[O-])o3)n2)cc1 | 2 | 1 | 17* | 5 | /
COc1ccc(S(=O)(=O)N2CCN(C(=O)c3cnc(C)cn3)CC2)cc1 | 0 | 0 | -3 | 0 | 34*
CN(C)c1ccc(N=Nc2ccc(S(N)(=O)=O)cc2)cc1 | 0 | 9 | 2 | 1 | 4
COc1ccc(C2=CSC(N=Cc3ccc(F)cc3)=NN2)cc1 | / | / | / | / | -2
Nc1nc(O)c(N=Nc2ccc(S(N)(=O)=O)cc2)c(=O)[nH]1 | / | / | / | / | 6
O=C(CSc1nnc(SCc2ccccc2)s1)NN=Cc1ccc(C(=O)O)cc1 | / | / | / | / | -1
Cc1ccc(OCC(=O)NN=C/C=C/c2ccco2)cc1 | / | / | / | / | 4
Cc1ccc(NC2=C(N3CCCCC3)C(=O)c3ccccc3C2=O)cc1 | 1 | -2 | 34* | 1 | 23*
CC1=C(C(=O)OCc2ccccc2)C(c2ccccc2Cl)NC(=O)N1CCCCCC(=O)O (centres undefined) | 0 | 0 | 2 | -9 | 7
CCN(CC)S(=O)(=O)c1cccc(-c2n[nH]c(=S)n2N=Cc2ccc(C(=O)OC)cc2)c1 | / | / | / | / | -1
c1ccc(CCNc2ncnc3sccc23)nc1 | 0 | -13 | -3 | 2 | -2
Cc1ccc(C=NNC(=O)CN2CCN(Cc3ccccc3Cl)CC2)o1 | / | / | / | / | 4
CCOc1ccccc1/C=C(\C#N)C(=O)NC1CC1 | 0 | / | -2 | / | -1
O=C(COC(=O)CCNS(=O)(=O)c1ccccc1)NNC(=O)c1ccccc1 | 0 | 2 | -11 | -7 | 0
COc1cc(/C=C2\S/C(=N/S(=O)(=O)c3ccccc3)NC2=O)c([N+](=O)[O-])cc1OC | 0 | -11 | 6 | 5 | 23*
COc1ccc(C=NNC(=O)c2cc(-c3ccccc3OC)nc3ccccc23)cc1COC(C)=O | / | / | / | / | 2
COc1ccccc1NC(=O)CC1S/C(=N/N=C(C)C2CCCCC2)NC1=O (centres undefined) | / | / | / | / | -1
COc1ccc(C=NNC(=O)CCn2nnc3ccccc32)cc1 | / | / | / | / | 4
COC(=O)c1cnn(-c2ccccc2)c1C=NNC(=S)Nc1ccccc1 | / | / | / | / | 1
CC1CCN(S(=O)(=O)c2ccc3c4c2CC(=O)N4CC(C)S3)CC1 (centres undefined) | 4 | -4 | 31* | -6 | /
COc1ccc(C=Nn2c(-c3n[nH]c4c3CCC4)n[nH]c2=S)c(OC)c1OC | / | / | / | / | 4
COc1ccc(Br)cc1C=NNC(=O)c1cc(Br)ccc1O | / | / | / | / | -69
COc1cc2c(cc1OC)C(Cc1ccc(O)cc1)NCC2 (centres undefined) | 0 | 5 | 4 | -5 | -1
CCOc1cc(C=NNC(=O)c2ccc(CN3CCOCC3)cc2)ccc1OCc1ccccc1 | / | / | / | / | 0
O=C(/C=C/c1ccc(O)cc1)c1ccc(NC2=C(N3CCCCC3)C(=O)c3ccccc3C2=O)cc1 | 4 | -4 | 33* | 10 | 22*
CC[n+]1c(C=C2C=C(C)OC(C)=C2)sc2ccccc21 | 2 | 2 | / | 0 | 23*
O=C(CSc1ccccn1)Nc1ccc2c(c1)OCO2 | 0 | / | 2 | / | 4
CC(C)C[C@H](NC(=O)C1(c2ccccc2)CCN(C(=O)OC(C)(C)C)CC1)C(=O)N1CCC[C@H]1C(=O)O | 0 | -5 | 41* | 2 | 2
